Shown are actives, neighbours in structure and some others; about 3.5% of the full set was active somewhere.
FLuc stim CS: affects firefly luciferase, flagging false hits in luciferase stimulation screens; activation factor at 10 µM; ATPlite luciferase biochemical, luminescence, 10 min; 0 = ATP-free wells, 1 = DMSO control; 200,000 tested, under 10 active;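 active = luciferase activation factor, scaled between plate controls, of at least 2 with compound at 10 µM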
Target sequence (P08659 whole entry, looked up): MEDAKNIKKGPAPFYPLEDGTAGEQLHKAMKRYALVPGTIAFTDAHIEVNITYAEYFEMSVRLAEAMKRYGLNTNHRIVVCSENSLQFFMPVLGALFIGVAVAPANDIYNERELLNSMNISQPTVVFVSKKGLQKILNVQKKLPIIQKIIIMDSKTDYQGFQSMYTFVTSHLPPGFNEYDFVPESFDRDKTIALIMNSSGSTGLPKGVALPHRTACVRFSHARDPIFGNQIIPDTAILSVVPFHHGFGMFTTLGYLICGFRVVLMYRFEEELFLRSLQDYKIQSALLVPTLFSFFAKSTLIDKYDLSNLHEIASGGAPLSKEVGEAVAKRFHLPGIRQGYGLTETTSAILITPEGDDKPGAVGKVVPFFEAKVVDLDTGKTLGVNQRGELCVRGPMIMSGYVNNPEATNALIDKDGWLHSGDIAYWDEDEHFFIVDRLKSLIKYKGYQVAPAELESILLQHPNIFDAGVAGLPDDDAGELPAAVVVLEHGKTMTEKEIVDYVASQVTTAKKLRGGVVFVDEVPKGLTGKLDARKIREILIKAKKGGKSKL
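Assay system: Luciferase/luciferin detection reagent, cell-free biochemical luciferase assay / Read-out: luciferase activation / Benchmarks: No-ATP low control, compound-free enzyme-plus-ATP high control / Medium: PBS buffer for ATP / Detection: luminescence measurement of luciferase light output / Schedule: 10 min at ambient temperature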
NF-kB neuron act: raises NF-kB expression in human neuronal cells. NF-kB reporter expression; active compounds read high. 190,000 tested, 1.6% active. AID 1239. fold change at 12.5 µM; in the data active = fold change above about 3.3
FLuc inh counter: inhibits firefly luciferase, flagging false hits in luciferase inhibition screens; P08659; ATPLite firefly luciferase biochemical luminescence, 10 min; inhibition, % at 10 µM; 200,000 tested, 1.5% active;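 active = inhibition above about 50% when tested at 10 µM, limit read from the data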
APP 5'UTR act: APP 5'UTR luciferase reporter activation. SH-SY5Y APP 5'UTR luciferase reporter, luminescence; zero percent = DMSO vehicle wells. activation, % at 2 µM. 190,000 tested, 1% active;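 active = activation above a set limit, based on mean plus 3 SD of controls, cut at about 140% in these data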
Pf gametocyte: inhibitors of late stage P. falciparum gametocyte viability | P. falciparum stage V gametocytes, ATP luminescence, 24 h | inhibition, % at 10.9 µM | 150,000 tested, 0.065% active;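 active = inhibition above the mean plus 3 SD of compounds within the control limits, set per campaign, cut at about 38% in these data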;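 note: 0% = DMSO wells and 100% = medium only without gametocytes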
STAT1 activator: activators of IFN-gamma induced STAT1 signaling; NIH 3T3 STAT1-luciferase reporter, luminescence; 100% = IFN-gamma alone, no compound; activation (% of control), % at 5.5 µM; 200,000 tested, 2.6% active;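 active = activation above the screen-wide mean activation plus 3 SD, cut at about 130% in these data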;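 note: raw ratio to IFN-gamma control signal so 100% means no change and 0% no light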
Active calls of the source: *; nt = no result shown.

SMILES	FLuc stim CS	NF-kB neuron act	FLuc inh counter	APP 5'UTR act	Pf gametocyte	STAT1 activator
Cc1nn(C)cc1/C=C/C(=O)c1cccs1	0.4	6.32*	62.7*	126.1	-7.7	116.5
Cc1[nH]c2ccccc2c1C1(O)C(=O)N(Cc2ccc3c(c2)OCO3)c2ccccc21 (configuration not stated)	1	3.31*	-2.6	14.8	12.3	86.9
Cc1ccc(-c2nc3cc(Cl)ccc3o2)cc1	0.1	8.49*	85.5*	26.7	21.8	162.0*
COc1ccc(-c2cc(Cl)cc3c(=O)c4ccccc4n(C)c23)cc1F	nt	nt	nt	nt	14.5	nt
Nc1cc(Cl)nc(N/N=C/c2c(O)ccc3ccccc23)n1	0.7	4.41*	28.8	18.5	-20.4	96.1
CCCCCC(=O)N/N=C/c1ccc(N(C)C)cc1	0.9	1.9	7.4	16.8	nt	134.0*
COc1ccc(/C(N)=N/OC(=O)c2ccc3c(c2)OCO3)cc1	0.3	2.88	69.1*	60.4	1.1	112.9
Cc1cnc(C(=O)Nc2nnc(C)s2)cn1	1.1	1.31	-7.2	-13.8	nt	102.0
O=c1c(Cl)c(Nc2cccc(Cl)c2)cnn1-c1nc2ccccc2s1	0.6	1.94	39.5	115.6	nt	149.8*
Cc1ccc(S(=O)(=O)N(C)C)cc1NC(=O)CSc1ncc(C(F)(F)F)cc1Cl	1	0.88	1.1	8.7	12.3	101.6
Cc1nc2ccccn2c1C(=O)/C=C/c1ccc(F)cc1	0.8	3.44*	19.8	16.6	9.9	128.7*
CN(C)c1ccc(NC(=O)c2cccc(C(=O)Nc3ccc(N(C)C)cc3)n2)cc1	0.4	0.42	55.6*	46.3	7.9	118.7
Cc1cc(/C(N)=N/OC(=O)c2cccc(Cl)c2)no1	nt	nt	nt	nt	-10.1	nt
Cc1nn(-c2ccccc2)c(C)c1/C=N/NC(=O)c1cc(-c2cccs2)[nH]n1	1	0.65	0.2	-92.7	-9.8	100.8
CCCC(=O)Nc1nnc(COC)s1	1.1	1.16	-6.0	-6.9	1.4	104.6
Cc1ccccc1OCC(=O)Nc1ccccc1-c1ccccc1	nt	nt	nt	nt	-22.9	nt
O=C1C=C(c2ccccc2)CC(/C=C/c2ccccc2)C1 (configuration not stated)	1	1.24	-3.4	9.9	-13.6	100.2
COc1ccc(CSCC(=O)N/N=C/c2ccccc2O)cc1	1	1.38	-4.8	-19.9	-29.2	108.1
Cn1c(Cl)c(/C=N/OC(=O)c2ccc(Cl)cc2)c2ccccc21	0.8	0.95	18.5	1.0	-16.1	100.1
O=C1CSC(=S)N1c1cccnc1	1.1	1.05	-6.8	27.4	nt	98.8
Cn1c(CN2CCCC2)nc2cc(NC(=O)c3ccc(Cl)cc3)ccc21	0.9	1.33	6.3	37.7	-0.5	146.1*
Cc1ccc2c(c1)C(N1CCCC1=O)CC(c1ccco1)N2 (configuration not stated)	0.1	3.72*	94.7*	126.9	-24.7	93.4
COc1ccc(C(=O)Nc2nc3c(s2)Cc2cc(OC)ccc2-3)cc1	1	0.9	2.6	6.5	nt	103.7
Cc1cccc2c1[nH]c1nc(N/N=C\c3ccco3)nnc12	1	1.12	1.9	11.8	nt	105.7
Cc1ccc(NC(=S)N/C(=N/S(=O)(=O)c2ccccc2)c2ccccc2)cc1	1	2.35	-4.4	55.1	nt	142.6*
SMILES	FLuc stim CS	NF-kB neuron act	FLuc inh counter	APP 5'UTR act	Pf gametocyte	STAT1 activator
COc1cc(/C=C/c2noc(-c3ccccc3O)n2)cc(OC)c1OC	1	1.32	-4.8	52.0	-18.6	102.1
COc1ccc(S(=O)(=O)NC(CCSC)C(=O)NC2CCCCC2)cc1 (configuration not stated)	1.1	1.14	-5.9	-2.4	nt	97.3
C/C(=C\c1ccccc1)CN1CCN(Cc2ccc(C)o2)C(CCO)C1 (configuration not stated)	1.1	1.19	-9.0	-9.9	nt	96.0
COc1ccc(/C=C/C(=O)c2c(C)nc3ccccn23)cc1	0.8	1.71	19.4	106.5	1.6	140.9*
CC(NC(=O)CCc1nnc(Cc2cccc(C(F)(F)F)c2)o1)C1CC1 (configuration not stated)	1.1	2.03	-5.7	27.6	2.1	126.1
Cc1ccc(C(=O)C(OC(=O)c2cnccn2)c2ccccc2)cc1 (configuration not stated)	1	1.22	1.4	2.2	-3.6	101.8
O=C(Oc1ccccc1)c1ccc(NC(=O)c2ccco2)cc1	0.9	1.42	10.6	2.1	5.5	136.2*
Cc1ccc2ccc(C(Nc3ccccn3)c3ccccc3)c(O)c2n1 (configuration not stated)	1.1	1.31	-5.8	0.2	nt	98.3
COc1ccc(-c2noc(CN(C)Cc3ccccc3)n2)c(OC)c1OC	nt	nt	nt	nt	-1.7	nt
Cc1csc(=N)n1-c1ccc(Cl)cc1	0.9	2.15	10.7	34.9	-0.4	136.7*
CCc1ccc(N(CC(=O)NC(C)(C)C)C(=O)CCC(=O)Nc2ccccn2)cc1	nt	nt	nt	nt	-6.8	nt
CCc1ccc(NC2=NCC(c3ccccc3)S2)cc1 (configuration not stated)	1	3.22	3.1	30.4	-4.8	129.5*
Cc1nc(-c2ccc(NC(=O)CC(C)C)cc2)cs1	0.3	1.09	67.8*	40.7	-8.5	129.3*
COc1ccc(C(=O)N/N=C2\CCc3ccccc32)cc1OC	1	1.43	1.5	-4.4	-1.2	112.4
c1ccc2c(Oc3ccc4c(c3)OCO4)nncc2c1	0.5	4.32*	46.6	119.8	nt	137.8*
N#Cc1ccccc1Cn1cc(/C=C/[N+](=O)[O-])c2ccccc21	1	3.15	0.4	-19.7	-28.3	105.0
CC(=O)c1ccc2c(c1)Cc1cc(C(C)=O)ccc1-2	1	2.99	2.3	74.6	nt	146.0*
C/C=C/C=N/NC(=O)CN(c1ccc(Br)cc1)S(=O)(=O)c1ccccc1	1	1.07	-4.0	-2.9	nt	103.5
Cc1ccc(NC(=O)COC(=O)CCc2ccc(S(=O)(=O)N3CCOCC3)cc2)cc1F	1	1	-1.3	4.1	-13.9	105.9
Cc1ccccc1CC1(CO)CCCN(C(=O)Cc2c(F)ccc(F)c2F)C1 (configuration not stated)	nt	nt	nt	nt	10.7	nt
O=C1SC(SC(=Nc2ccccc2)Nc2ccccc2)C(=O)N1c1ccccc1 (configuration not stated)	1	1.91	-4.5	18.2	nt	138.1*
Fc1ccccc1-c1nc(-c2ccccc2)no1	0.4	6.5*	59.7*	157.1*	nt	130.4*
Clc1ccc(-c2nnc3n2CCCCC3)cc1	1	1	-3.5	9.8	nt	103.2
CCC(CO)Oc1cc(NC(=O)c2ccc([N+](=O)[O-])cc2)c2ncn(C(C)C)c2c1 (configuration not stated)	nt	nt	nt	nt	-13.8	nt
CCOC(=O)c1cc(-c2ccc(N)cc2)sc1N	0.9	3	12.9	19.3	nt	139.4*
SMILES	FLuc stim CS	NF-kB neuron act	FLuc inh counter	APP 5'UTR act	Pf gametocyte	STAT1 activator
COc1cc(/C=C(/C(=O)c2cccs2)c2nc3ccccc3[nH]2)ccc1O	0.6	4.54*	35.3	42.5	4.3	95.8
COc1ccc(/C(N)=N/OC(=O)c2ccco2)cc1OC	0.9	2.89	6.1	79.5	-23.7	148.9*
CCCOC1CCCN(C(=O)CCc2nnc(Cc3cccc(C)c3)o2)C1 (configuration not stated)	1.1	2.1	-6.8	13.0	1.9	143.3*
O=C(O)C1CCCCC1C(=O)Nc1ccccc1Nc1ccccc1 (configuration not stated)	1	1.04	-0.7	-19.2	-27.5	105.3
Oc1ccc(-c2cn3cc(C(F)(F)F)ccc3n2)cc1	0.1	13.3*	94.6*	228.7*	9.7	97.8
Cc1cc(-n2cc(Br)c(=O)[nH]c2=O)nc(-c2ccccc2)n1	nt	nt	nt	nt	26.6	nt
Cc1cccc2[nH]c(-c3ccc(NC(=O)c4ccco4)cc3)nc12	0.8	2.14	23.4	102.3	-12.2	130.2*
CCN(CC)c1ccc(NC(=O)c2ccco2)c(C)c1	1	1.72	-2.2	8.9	15.7	101.3
